From ChEMBL document CHEMBL1150614, “Novel cytotoxic oxygenated C29 sterols from the Colombian marine sponge Polymastia tenax” (J Nat Prod, 2002) come the findings set out here.

≈ marks a conversion by molar mass, not a printed value.

What all share (conditions): read-out: LC50 (the source's name)
One series deals with HT-29. Put plainly: Cytotoxicity against human HT-29 cells. The series is classed as functional. The essentials:
(§1)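 In vitro cytotoxicity assay against the cell line named; values reported as IC50 in µg/mL.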

The subject of a further series is A549. Put plainly: Cytotoxicity against human A549 cells. The format is functional. The essentials: as §1
Series [1] can be described thus: Cytotoxicity against human H116 cells. The format is functional. Summed up: as §1
The nature of series [2]: Cytotoxicity against mouse MS1 cells. The series is classed as cell-based. The essentials:
as §1

The next series concerns PC-3. Briefly: Cytotoxicity against human PC3 cells. The series is classed as functional. The essentials:
as §1

Consider `CC[C@H](CC[C@@H](C)[C@H]1CCC2=C3[C@H](O)[C@@H]4O[C@@]45C[C@@H](O)CC[C@]5(C)[C@H]3CC[C@@]21C)C(C)C`, for which the CC50 is 1 µg/mL (≈ 2.25 µM) in the series with HT-29; 5 µg/mL (≈ 11.2 µM) in the series with A549; 1 µg/mL (≈ 2.25 µM) in series [1]; 0.5 µg/mL (≈ 1.12 µM) in series [2]; 1 µg/mL (≈ 2.25 µM) in the series on PC-3.
Consider `CC[C@H](CC[C@@H](C)[C@H]1CC[C@H]2C3=C(CC[C@]12C)[C@@]1(C)CC[C@H](O)C[C@@]12O[C@H]2[C@H]3O)C(C)C` (relative stereo), for which the CC50 amounted to 1 µg/mL (≈ 2.25 µM) in the series on HT-29; 1 µg/mL (≈ 2.25 µM) in the series with A549; 1 µg/mL (≈ 2.25 µM) in series [1]; 0.5 µg/mL (≈ 1.12 µM) in series [2]; 1 µg/mL (≈ 2.25 µM) in the series on PC-3.
